# Measured values reported in ChEMBL document CHEMBL4602706, “Natural Product Evodiamine with Borate Trigger Unit: Discovery of Potent Antitumor Agents against Colon Cancer” (ACS Med Chem Lett, 2020).
# pIC50: −log10 of the molar value. Calls of active or inactive are those of the source. The calls are words filed in the database; no cut-off is given here.
# How the values were obtained:
# HCT-116 [1] = assay: Antitumour activity against human HCT116 cells xenografted in nude mouse assessed as tumour growth inhibition at 0.5 mg/kg, ip qd measured every two days for 21 days by caliper method relative to control; type: functional; conditions: HCT-116, ip, read-out: TGI
# [2] = Toxicity in nude mouse xenografted with human HCT116 cells assessed as change in body weight at 0.5 mg/kg, ip qd measured every two days for 21 days; type: organism-based, HCT-116; conditions: in vivo, 504 h
# [3] = target: T1, DNA topoisomerase II (Homo sapiens) (UniProt P11388+Q02880); assay: Inhibition of Top2 (unknown origin) at 50 uM using supercoiled pBR322 plasmid DNA as substrate incubated for 30 mins by PI staining based agarose gel electrophoresis analysis; type: protein assay
# HCT-116 [4] = assay: Induction of apoptosis in human HCT116 cells assessed as apoptotic cells at 0.2 uM incubated for 48 hrs by AnnexinV-FITC/PI staining based flow cytometric analysis (reference value: 6.25 to 8.23%); type: functional
# Outline: (§1)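 HCT116 cells exposed to 0.05, 0.2 or 0.4 μM for 48 h. Apoptotic cells quantified by flow cytometry, n = 3.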
# [5] = target: T2, DNA topoisomerase 1 (Homo sapiens) (UniProt P11387); assay: Inhibition of Top1 (unknown origin) at 83.3 uM using supercoiled pBR322 plasmid DNA as substrate incubated for 15 mins by PI staining based agarose gel electrophoresis analysis
# T2 sequence (whole entry): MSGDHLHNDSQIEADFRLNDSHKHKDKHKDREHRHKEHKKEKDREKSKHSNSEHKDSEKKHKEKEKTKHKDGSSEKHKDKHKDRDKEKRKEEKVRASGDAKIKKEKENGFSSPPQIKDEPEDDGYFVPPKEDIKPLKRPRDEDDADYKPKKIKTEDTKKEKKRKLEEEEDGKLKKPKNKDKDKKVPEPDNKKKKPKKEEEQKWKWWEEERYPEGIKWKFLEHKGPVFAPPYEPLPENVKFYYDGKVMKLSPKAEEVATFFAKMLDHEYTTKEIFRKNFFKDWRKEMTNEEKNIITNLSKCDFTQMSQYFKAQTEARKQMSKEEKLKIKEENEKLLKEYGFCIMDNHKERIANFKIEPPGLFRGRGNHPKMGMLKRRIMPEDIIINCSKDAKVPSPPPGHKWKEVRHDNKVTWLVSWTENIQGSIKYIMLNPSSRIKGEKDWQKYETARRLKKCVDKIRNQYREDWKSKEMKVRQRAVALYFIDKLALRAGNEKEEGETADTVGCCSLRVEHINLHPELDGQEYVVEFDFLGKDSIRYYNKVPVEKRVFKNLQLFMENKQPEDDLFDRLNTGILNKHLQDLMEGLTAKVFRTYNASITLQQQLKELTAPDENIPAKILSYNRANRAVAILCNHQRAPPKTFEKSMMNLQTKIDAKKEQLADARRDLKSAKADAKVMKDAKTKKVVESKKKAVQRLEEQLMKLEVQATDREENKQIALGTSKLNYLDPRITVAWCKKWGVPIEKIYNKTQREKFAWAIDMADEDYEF
# HCT-116 [6] = assay: Induction of cell cycle arrest in human HCT116 cells assessed as accumulation at G2 phase at 0.4 uM incubated for 24 hrs by propidium iodide staining based flow cytometry (reference value: 18.51 to 20.82%); type: functional
# HCT-116 [7] = assay: Induction of apoptosis in human HCT116 cells incubated for 48 hrs by AnnexinV-FITC/PI staining based flow cytometric analysis; type: functional, cell-based
# [8] = target: T2, DNA topoisomerase 1 (Homo sapiens); assay: Inhibition of Top1 (unknown origin) at 125 uM using supercoiled pBR322 plasmid DNA as substrate incubated for 15 mins by PI staining based agarose gel electrophoresis analysis
# Outline: (§2)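 Top1 inhibition tested at 500, 250 and 125 μM, and over 27.9 to 250 μM for selected compounds.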
# [9] = target: T2, DNA topoisomerase 1 (Homo sapiens); assay: Inhibition of Top1 (unknown origin) at 500 uM using supercoiled pBR322 plasmid DNA as substrate incubated for 15 mins by PI staining based agarose gel electrophoresis analysis; outline: as §2
# HCT-116 [10] = assay: Induction of cell cycle arrest in human HCT116 cells assessed as accumulation at G1 phase at 0.05 uM incubated for 24 hrs by propidium iodide staining based flow cytometry (reference value: 38.49 to 51.18%); type: functional
# [11] = Toxicity in nude mouse xenografted with human HCT116 cells assessed as change in body weight at 10 mg/kg, ip bid measured every two days for 21 days; type: organism-based, HCT-116; conditions: in vivo, 504 h
# Outline: (§3)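 HCT116 xenograft in mice. Dosing 10 mg/kg intraperitoneally over 21 consecutive days; tumour growth inhibition and body weight followed. Mean ± SEM, Student's t test versus vehicle group.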
# HCT-116 [12] = assay: Induction of cell cycle arrest in human HCT116 cells assessed as accumulation at S phase at 0.2 uM incubated for 24 hrs by propidium iodide staining based flow cytometry (reference value: 30.31 to 40.69%); type: functional
# HCT-116 [13] = assay: Antiproliferative activity against human HCT116 cells incubated for 72 hrs by CCK8 assay; type: functional, cell-based; conditions: Homo sapiens, HCT-116, 72 h; read-out: IC50
# Outline: (§4)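 HCT116, MCF-7 and A549 human cancer cell lines; antiproliferative activity read out by CCK8 assay. Evodiamine derivatives and camptothecin served as positive controls.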
# A549 = assay: Antiproliferative activity against human A549 cells incubated for 72 hrs by CCK8 assay; type: functional, cell-based; conditions: Homo sapiens, A549, 72 h; read-out: IC50; outline: as §4
# HCT-116 [14] = assay: Induction of apoptosis in human HCT116 cells assessed as apoptotic cells at 0.05 uM incubated for 48 hrs by AnnexinV-FITC/PI staining based flow cytometric analysis (reference value: 6.25 to 8.23%); type: functional; outline: as §1
# [15] = target: T1, DNA topoisomerase II (Homo sapiens); assay: Inhibition of Top2 (unknown origin) using supercoiled pBR322 plasmid as substrate incubated for 30 mins by PI staining based agarose gel electrophoresis analysis; type: protein assay
# HCT-116 [16] = assay: Induction of cell cycle arrest in human HCT116 cells assessed as accumulation at G1 phase at 0.4 uM incubated for 24 hrs by propidium iodide staining based flow cytometry (reference value: 38.49 to 51.18%); type: functional
# [17] = Drug metabolism in PBS buffer assessed as H2O2-mediated 3-Fluoro-10-hydroxy-14-methyl-8,13,13b,14-tetrahydro-7H-indolo[2',3':3,4]pyrido[2,1-b]quinazolin-5-one release rate at pH 7.4 incubated for 8 hrs in presence of 0.05 mM H2O2 by HPLC analysis; type: physicochemical; conditions: pH 7.4, 8 h
# Outline: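 Release of the parent compound after treatment with H2O2 at varied concentrations, including 0.05 mM, in PBS pH 7.4. Analysed by HPLC.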
# [18] = Metabolic stability in mouse liver microsomes assessed as half life at 1 uM preincubated with compound followed by NADPH addition measured upto 45 mins by LC-MS/MS analysis; type: ADME, Microsome
# Outline: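 In vitro stability in liver microsomes; terminal half-life determined.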
# HCT-116 [19] = assay: Induction of cell cycle arrest in human HCT116 cells assessed as accumulation at S phase at 0.05 uM incubated for 24 hrs by propidium iodide staining based flow cytometry (reference value: 30.31 to 40.69%); type: functional
# MCF7 = assay: Antiproliferative activity against human MCF7 cells incubated for 72 hrs by CCK8 assay; type: functional, cell-based; conditions: Homo sapiens, MCF7, 72 h; read-out: IC50; outline: as §4
# HCT-116 [20] = assay: Antitumour activity against human HCT116 cells xenografted in nude mouse assessed as tumour growth inhibition at 10 mg/kg, ip bid measured every two days for 21 days by caliper method relative to control; type: functional; conditions: HCT-116, ip, read-out: TGI; outline: as §3
# [21] = Drug metabolism in human HCT116 cells assessed as 3-Fluoro-10-hydroxy-14-methyl-8,13,13b,14-tetrahydro-7H-indolo[2',3':3,4]pyrido[2,1-b]quinazolin-5-one release by measuring parent compound retention time incubated for 8 hrs by UPLC-QTOF/MS analysis; type: ADME, cell-based; conditions: hct-116, 8 h
# Outline: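 Compounds incubated with HCT116 cells; culture media analysed by HPLC after 8, 48 and 72 h. Relative release rate taken from relative peak areas; parent and product identified by retention time.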
# HCT-116 [22] = assay: Induction of apoptosis in human HCT116 cells assessed as apoptotic cells at 0.4 uM incubated for 48 hrs by AnnexinV-FITC/PI staining based flow cytometric analysis (reference value: 6.25 to 8.23%); type: functional; outline: as §1
# HCT-116 [23] = assay: Induction of cell cycle arrest in human HCT116 cells assessed as accumulation at G2 phase at 0.2 uM incubated for 24 hrs by propidium iodide staining based flow cytometry (reference value: 18.51 to 20.82%); type: functional
# HCT-116 [24] = assay: Induction of cell cycle arrest in human HCT116 cells assessed as accumulation at S phase at 0.4 uM incubated for 24 hrs by propidium iodide staining based flow cytometry (reference value: 30.31 to 40.69%); type: functional
# HCT-116 [25] = assay: Induction of cell cycle arrest in human HCT116 cells assessed as accumulation at G2 phase at 0.05 uM incubated for 24 hrs by propidium iodide staining based flow cytometry (reference value: 18.51 to 20.82%); type: functional
# [26] = Drug metabolism in human HCT116 cells assessed as 3-Fluoro-10-hydroxy-14-methyl-8,13,13b,14-tetrahydro-7H-indolo[2',3':3,4]pyrido[2,1-b]quinazolin-5-one release at 0.2 mM by UPLC-QTOF/MS analysis relative to control; type: ADME, cell-based; conditions: hct-116, 200 µM, TDE = time-dependent effect
# HCT-116 [27] = assay: Induction of cell cycle arrest in human HCT116 cells assessed as accumulation at G1 phase at 0.2 uM incubated for 24 hrs by propidium iodide staining based flow cytometry (reference value: 38.49 to 51.18%); type: functional
smiles,measurement,setting,value
CC[C@@]1(O)C(=O)OCc2c1cc1n(c2=O)Cc2cc3c(CN(C)C)c(O)ccc3nc2-1 [TOPOTECAN],inhibition in vivo at 0.5 mg/kg,HCT-116 [1],68.8%
same,Activity,[2],Toxic
CN1c2ccc(F)cc2C(=O)N2CCc3c([nH]c4ccc(OC(=O)OCc5ccc(B6OC(C)(C)C(C)(C)O6)cc5)cc34)C21 (centres undefined),inhibition,[3],Active
same,Activity,HCT-116 [4],55.64%
same,inhibition,[5],Active
same,Activity,HCT-116 [6],56.25%
same,Activity,HCT-116 [7],Dose-dependent effect
same,inhibition,[8],Active
same,inhibition,[9],Active
same,Activity,HCT-116 [10],34.32%
same,Activity,[11],Non-Toxic
same,Activity,HCT-116 [12],45.69%
same,pIC50,HCT-116 [13],7.80
same,pIC50,A549,7.43
same,Activity,HCT-116 [14],41.28 - 42.28%
same,inhibition,[15],Active
same,Activity,HCT-116 [16],4.95%
same,Drug metabolism,[17],Dose-dependent effect
same,half-life at 1 µM,[18],8.36 min
same,Activity,HCT-116 [19],38.8%
same,pIC50,MCF7,7.48
same,inhibition in vivo at 10 mg/kg,HCT-116 [20],64.4%
same,Retention_time,[21],11.4 min
same,Activity,HCT-116 [22],61.73%
same,Activity,HCT-116 [23],45.49%
same,Activity,HCT-116 [24],38.8%
same,Activity,HCT-116 [25],26.88%
same,Drug metabolism,[26],Tde
same,Activity,HCT-116 [27],8.82%
